These results are taken from ChEMBL document CHEMBL1759862, “Tricyclic compounds containing nonenolizable cyano enones. A novel class of highly potent anti-inflammatory and cytoprotective agents” (J Med Chem, 2011).

Chain of NAD(P)H dehydrogenase [quinone] 1 (Mus musculus) (Q64669 whole entry): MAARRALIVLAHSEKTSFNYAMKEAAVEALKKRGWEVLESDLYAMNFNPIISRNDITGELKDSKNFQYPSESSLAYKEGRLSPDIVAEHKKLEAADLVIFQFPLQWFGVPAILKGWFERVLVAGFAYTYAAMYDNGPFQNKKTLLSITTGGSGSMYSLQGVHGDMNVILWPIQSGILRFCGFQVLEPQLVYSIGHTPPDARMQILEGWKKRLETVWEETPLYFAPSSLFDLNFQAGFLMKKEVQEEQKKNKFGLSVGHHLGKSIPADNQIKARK

One assay relates to RAW264.7. Put plainly: Antiinflammatory activity in mouse RAW264.7 cells assessed as inhibition of IFN-gamma induced NO production after 24 hrs by Griess reaction. The note with it: Mus musculus, RAW264.7, 24 h. The format is functional, cell-based. An outline of the steps: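 RAW 264.7 cells exposed to serial concentrations of compound together with IFN-γ (10 ng/mL) for 24 h; NO in supernatants quantified by Griess reaction. IC50 tested over 0.1 pM to 10 μM in 10-fold steps; values averaged from two separate experiments.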
Background: Griess reagent forms a coloured azo dye with nitrite.
In the case of `CC1(C)C(=O)C(C#N)=C[C@]2(C)C3=CC(=O)C(C#N)=C[C@]3(C#C[Si](C)(C)C(C)(C)C)CCC12` (mixture of isomers), the IC50 turned out to be 0.08 µM. Still for that read-out and setting: the figure for `CC1(C)C(=O)C(C#N)=C[C@]2(C)C3=CC(=O)CCCC3(F)CC[C@@H]12` (mixture of isomers) is 0.36 µM; for `CC1(C)C(=O)C(C#N)=C[C@]2(C)C3=CC(=O)CC[C@]3(CO)CC[C@@H]12` (racemic) it is 0.35 µM. The same measure, in the same setting: the figure for `CC1(C)C(=O)C(C#N)=C[C@]2(C)C3=CC(=O)CC[C@]3(CO[Si](C)(C)C(C)(C)C)CC[C@@H]12` (racemic) is 0.48 µM; for `CC1(C)C(=O)C(C#N)=C[C@]2(C)C3=CC(=O)CC[C@]3(C=O)CC[C@@H]12` (racemic) it is 0.083 µM; for `CC(C)(C)OC(=O)NC[C@]12CCC(=O)C=C1[C@@]1(C)C=C(C#N)C(=O)C(C)(C)[C@@H]1CC2` (racemic) it is 0.064 µM. For `CC1(C)C(=O)C(C#N)=C[C@]2(C)C3=CC(=O)CC[C@]3(C#N)CC[C@@H]12` (racemic), the half-inhibitory concentration (IC50) amounted to 0.064 µM.

Consider `CC(=O)OC[C@]12CCC(=O)C=C1[C@@]1(C)C=C(C#N)C(=O)C(C)(C)[C@@H]1CC2` (racemic), for which the IC50 is 0.085 µM. The same measure, in the same setting: the figure for `COC(=O)[C@]12CCC(=O)C=C1[C@@]1(C)C=C(C#N)C(=O)C(C)(C)[C@@H]1CC2` (racemic) is 0.29 µM. The same measure, in the same setting: then `CC1(C)C(=O)C(C#N)=C[C@]2(C)C3=CC(=O)CC[C@]3(C(=O)OCOCC[Si](C)(C)C)CC[C@@H]12` (racemic), with 0.15 µM; and `CC1(C)C(=O)C(C#N)=C[C@]2(C)C3=CC(=O)CC[C@]3(C(=O)O)CC[C@@H]12` (racemic), with 0.083 µM; and `CC1(C)C(=O)C(C#N)=C[C@]2(C)C3=CC(=O)CC[C@]3(C(N)=O)CC[C@@H]12` (racemic), with greater than 10 µM. The same measure, in the same setting: then `COC[C@]12CCC(=O)C=C1[C@@]1(C)C=C(C#N)C(=O)C(C)(C)[C@@H]1CC2` (racemic), with 0.04 µM.

Consider `CC1(C)C(=O)C(C#N)=C[C@]2(C)C3=CC(=O)CC[C@]3(CN)CC[C@@H]12` (racemic), for which the IC50 came to 0.24 µM. For the compound `CC[C@]12CCC(=O)C=C1[C@@]1(C)C=C(C#N)C(=O)C(C)(C)[C@@H]1CC2` (racemic), the IC50 worked out at 0.08 µM. As for `C#C[C@]12CCC(=O)C=C1[C@@]1(C)C=C(C#N)C(=O)C(C)(C)[C@@H]1CC2` (racemic), the IC50 stood at 0.083 µM.

In the case of `CC1(C)C(=O)C(C#N)=C[C@]2(C)C3=CC(=O)C(C#N)=C[C@]3(C#N)CC[C@@H]12` (racemic), the IC50 was 0.115 µM.

Turning to `CC1(C)C(=O)C(C#N)=C[C@]2(C)C3=CC(=O)C(C#N)=C[C@]3(C#Cc3ncc[nH]3)CC[C@@H]12` (racemic), the IC50 was 0.4 µM. On the same count and under the same terms, then `CC#C[C@]12C=C(C#N)C(=O)C=C1[C@@]1(C)C=C(C#N)C(=O)C(C)(C)[C@@H]1CC2` (racemic), with 0.005 µM; and `CCC#C[C@]12C=C(C#N)C(=O)C=C1[C@@]1(C)C=C(C#N)C(=O)C(C)(C)[C@@H]1CC2` (racemic), with 0.02 µM; and `CC1(C)C(=O)C(C#N)=C[C@]2(C)C3=CC(=O)C(C#N)=C[C@]3(C#C[Si](C)(C)C)CC[C@@H]12` (racemic), with 0.003 µM. On the same count and under the same terms, the figure for `C[C@@H]1C[C@H]2[C@@H]3CCC4=CC(=O)C=C[C@]4(C)[C@@]3(F)[C@@H](O)C[C@]2(C)[C@@]1(O)C(=O)CO` [DEXAMETHASONE] is 0.02 µM.

The assay is the same for the next values; noted with them: raw264.7.
Turning to `C#C[C@]12C=C(C#N)C(=O)C=C1[C@@]1(C)C=C(C#N)C(=O)C(C)(C)[C@@H]1CC2`, the IC50 was 0.003 µM.

A further assay concerns the target NAD(P)H dehydrogenase [quinone] 1 (Mus musculus) (UniProt Q64669). Put plainly: Induction of NQO1 activity in mouse Hepa-1c1c7 cells after 48 hrs.
Details: not given
The format is cell-based.
Compound `CC1(C)C(=O)C(C#N)=C[C@]2(C)C3=CC(=O)C(C#N)=C[C@]3(C)CC[C@@H]12` showed a CD of 150 nM. Same read-out and setting: the figure for `CC1(C)C(=O)C(C#N)=C[C@]2(C)C3=CC(=O)C=C[C@]3(C)CC[C@@H]12` is 170 nM. The same measure, in the same setting: then `CC1(C)C(=O)C(C#N)=C[C@]2(C)C3=CC(=O)C(C#N)=C[C@]3(C#C[Si](C)(C)C(C)(C)C)CCC12` (mixture of isomers), with 150 nM; and `CC#C[C@]12C=C(C#N)C(=O)C=C1[C@@]1(C)C=C(C#N)C(=O)C(C)(C)[C@@H]1CC2` (racemic), with 7.5 nM; and `CC1(C)C(=O)C(C#N)=C[C@]2(C)C3=CC(=O)C=C[C@]3(C)CC[C@@H]12` (racemic), with 160 nM.

In general, IC50 refers to the concentration that inhibits the measured activity by half.
